Active and inactive are the calls of the source. The calls are words filed in the database; no cut-off is given here.
Legend:
[1] = target: T1, Sphingosine 1-phosphate receptor 1 (Homo sapiens, UniProt P21453); assay: Agonist activity at human S1P1 receptor assessed as cAMP accumulation by HTRF assay; format: functional
In short: (§1)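 HTRF cyclase (cAMP) functional assay at S1P1 of each species; EC50 taken as mean of three or more replicates; efficacy given as % agonism relative to S1P.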

[2] = target: T1, Sphingosine 1-phosphate receptor 1; assay: Agonist activity at human S1P1 receptor assessed as cAMP accumulation by HTRF assay relative to S1P; format: functional; in short: as §1
[3] = Activation of Inward rectifier potassium channel in human atrial myocytes; format: cell-based; conditions: Cardiac atrium
In short: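 In vitro activation of the inward-rectifying potassium channel (IKACh) in human atrial myocytes, run alongside S1P as reference agonist; potency expressed as EC50.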

Rattus norvegicus [4] = assay: Reduction in ankle diameter in Lewis rat collagen-induced arthritis model at 1 mg/kg, po qd measured on day 17 (reference value: +/- inches); format: functional
In short: (§2)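 Female Lewis rats with collagen-induced arthritis, prophylactic daily oral dosing; ankle diameter (inches) and body weight recorded at day 17 end point; mean ± SEM.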

Mus musculus = assay: Reduction in disease severity in C57Bl/6 mouse experimental autoimmune encephalomyelitis model of multiple sclerosis at 1 mg/kg dosed once daily beginning on day 18 and continued to day 37; format: functional, organism-based; design: dose 1 mg/kg
In short: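 Female C57Bl/6 mice with MOG35–55-induced EAE; once-daily treatment started day 18 after severe disease onset and continued to day 37; vehicle 0.5% methylcellulose; clinical scoring.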

Rattus norvegicus [5] = assay: Induction of body weight regain in Lewis rat collagen-induced arthritis model at 1 mg/kg, po qd measured on day 17 (reference value: 160.3 +/- 2.3 g); format: functional
[6] = Half life in rat liver microsomes; format: ADME
In short: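 Stability on incubation with liver microsomes of each species; half-life reported.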

Rattus norvegicus [7] = assay: Reduction in ankle diameter in Lewis rat collagen-induced arthritis model at 0.075 mg/kg, po qd measured on day 17 (reference value: +/- inches); format: functional; in short: as §2
Rattus norvegicus [8] = assay: Induction of body weight regain in Lewis rat collagen-induced arthritis model at 0.075 mg/kg, po qd measured on day 17 (reference value: 160.3 +/- 2.3 g); format: functional

T1 sequence (P21453 whole entry): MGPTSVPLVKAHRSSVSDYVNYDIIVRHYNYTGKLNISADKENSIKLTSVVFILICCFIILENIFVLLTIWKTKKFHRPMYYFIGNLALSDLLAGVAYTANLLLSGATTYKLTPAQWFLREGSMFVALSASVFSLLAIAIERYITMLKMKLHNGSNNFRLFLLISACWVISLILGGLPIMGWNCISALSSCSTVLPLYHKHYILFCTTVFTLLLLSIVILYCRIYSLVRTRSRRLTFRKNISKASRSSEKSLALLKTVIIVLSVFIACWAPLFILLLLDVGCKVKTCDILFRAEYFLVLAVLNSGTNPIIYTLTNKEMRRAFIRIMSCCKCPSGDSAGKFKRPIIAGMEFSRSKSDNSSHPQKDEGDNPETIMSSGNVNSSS

**Q.** For `O=C(O)CC1CCc2c1[nH]c1ccc(OCc3ccc(C4CCCC4)c(C(F)(F)F)c3)cc21` (racemic), which EC50 [1] is on record?
**A.** Its EC50 is 0.073 nM.

**Q.** What about the Emax [2] of the same molecule?
**A.** The Emax was 104%.

**Q.** For `O=C(O)CC1CCc2c1[nH]c1ccc(OCc3ccc(C4CCCCC4)c(C(F)(F)F)c3)cc21` (racemic), which EC50 [1] is on record?
**A.** Its EC50 is 0.077 nM.

**Q.** And the Emax [2]?
**A.** Its Emax is 96%.

**Q.** What does the source list for `COc1ccc(COc2ccc3[nH]c4c(c3c2)CCC4CC(=O)O)cc1C#N` (racemic)?
**A.** EC50 [1]: 120 nM; Emax [2]: 136%

**Q.** With `O=C(O)CC1CCc2c1[nH]c1ccc(OCc3ccc(C4CC4)c(C(F)(F)F)c3)cc21` (racemic) as the molecule, how does the EC50 [1] read?
**A.** Its EC50 is 3.68 nM.

**Q.** And the Emax [2]?
**A.** The Emax was 118%.

**Q.** With `O=C(O)CC1CCc2c1[nH]c1ccc(OCc3ccc(Cl)c(C(F)(F)F)c3)cc21` (racemic) as the molecule, how does the EC50 [1] read?
**A.** The EC50 was 159 nM.

**Q.** What about the Emax [2] of the same molecule?
**A.** Its Emax is 117%.

**Q.** Which EC50 [3] does the source give for `CCCCCCCCCCCCC/C=C/[C@@H](O)[C@@H](N)COP(=O)(O)O` here?
**A.** The EC50 was 2.1 nM.

**Q.** What about the EC50 [1] of the same molecule?
**A.** Its EC50 is 0.062 nM.

**Q.** What does the source list for `CCCCCCCCc1ccc(CCC(N)(CO)CO)cc1` [FINGOLIMOD]?
**A.** Activity (Rattus norvegicus [4]): 0.2694 inches; Activity (Mus musculus): Active; Activity (Rattus norvegicus [5]): 181.9 g

**Q.** Which EC50 [1] does the source give for `CC(C)Cc1ccc(COc2ccc3[nH]c4c(c3c2)CCC4CC(=O)O)cc1C(F)(F)F` (racemic) here?
**A.** The EC50 was 0.44 nM.

**Q.** And the Emax [2]?
**A.** Its Emax is 103%.

**Q.** What does the source list for `O=C(O)C[C@@H]1CCc2c1[nH]c1ccc(OCc3ccc(C4CCCC4)c(C(F)(F)F)c3)cc21`?
**A.** EC50 [1]: 0.09 nM; Emax [2]: 103%; half-life [6]: 9 min

**Q.** What does the source list for `O=C(O)CC1CCc2c1[nH]c1ccc(OCc3ccc(CC4CCCCC4)c(C(F)(F)F)c3)cc21` (racemic)?
**A.** EC50 [1]: 4.58 nM; Emax [2]: 111%

**Q.** Which EC50 [1] does the source give for `N#Cc1cc(COc2ccc3[nH]c4c(c3c2)CCC4CC(=O)O)ccc1OC(F)(F)F` (racemic) here?
**A.** The EC50 was 1.7 nM.

**Q.** And the Emax [2]?
**A.** The Emax was 109%.

**Q.** For `N#Cc1ccc(COc2ccc3[nH]c4c(c3c2)CCC4CC(=O)O)cc1C(F)(F)F` (racemic), which EC50 [1] is on record?
**A.** The EC50 was 141 nM.

**Q.** And the Emax [2]?
**A.** The Emax was 104%.

**Q.** With `O=C(O)CC1CCc2c1[nH]c1ccc(OCc3ccc(C4CCC4)c(C(F)(F)F)c3)cc21` (racemic) as the molecule, how does the EC50 [1] read?
**A.** Its EC50 is 0.45 nM.

**Q.** And the Emax [2]?
**A.** Its Emax is 109%.

**Q.** Which Emax [2] does the source give for `N#Cc1cc(COc2ccc3[nH]c4c(c3c2)CCC4CC(=O)O)cc(OC(F)(F)F)c1` (racemic) here?
**A.** The Emax was 90%.

**Q.** Which EC50 [1] does the source give for `CCCc1ccc(COc2ccc3[nH]c4c(c3c2)CCC4CC(=O)O)cc1C(F)(F)F` (racemic) here?
**A.** Its EC50 is 0.49 nM.

**Q.** And the Emax [2]?
**A.** The Emax was 107%.

**Q.** Which EC50 [1] does the source give for `N#Cc1cc(COc2ccc3[nH]c4c(c3c2)CCC4CC(=O)O)ccc1C1CCCCC1` (racemic) here?
**A.** The EC50 was 0.087 nM.

**Q.** And the Emax [2]?
**A.** The Emax was 98%.

**Q.** Which Emax [2] does the source give for `O=C(O)CC1CCc2c1[nH]c1ccc(OCc3cc(C(F)(F)F)cc(C(F)(F)F)c3)cc21` (racemic) here?
**A.** The Emax was 98%.

**Q.** With `CC(C)(C)Cc1ccc(COc2ccc3[nH]c4c(c3c2)CCC4CC(=O)O)cc1C(F)(F)F` (racemic) as the molecule, how does the EC50 [1] read?
**A.** The EC50 was 55.8 nM.

**Q.** And the Emax [2]?
**A.** The Emax was 112%.

**Q.** Which Activity (Rattus norvegicus [7]) does the source give for `CN(Cc1cnc2nc(N)nc(N)c2n1)c1ccc(C(=O)N[C@@H](CCC(=O)O)C(=O)O)cc1` [METHOTREXATE] here?
**A.** The Activity was 0.2795 inches.

**Q.** What about the Activity (Rattus norvegicus [8]) of the same molecule?
**A.** Its Activity is 181.7 g.

— ChEMBL document CHEMBL3352115, “Discovery of APD334: Design of a Clinical Stage Functional Antagonist of the Sphingosine-1-phosphate-1 Receptor” (ACS Med Chem Lett, 2014)
